The values below come from ChEMBL document CHEMBL1123074, “Aromatase inhibitors. Synthesis and biological activity of androstenedione derivatives” (J Med Chem, 1985).

For data set [1], the target named is T1, Aromatase (Homo sapiens, UniProt P11511).
T1 sequence (P11511 whole entry): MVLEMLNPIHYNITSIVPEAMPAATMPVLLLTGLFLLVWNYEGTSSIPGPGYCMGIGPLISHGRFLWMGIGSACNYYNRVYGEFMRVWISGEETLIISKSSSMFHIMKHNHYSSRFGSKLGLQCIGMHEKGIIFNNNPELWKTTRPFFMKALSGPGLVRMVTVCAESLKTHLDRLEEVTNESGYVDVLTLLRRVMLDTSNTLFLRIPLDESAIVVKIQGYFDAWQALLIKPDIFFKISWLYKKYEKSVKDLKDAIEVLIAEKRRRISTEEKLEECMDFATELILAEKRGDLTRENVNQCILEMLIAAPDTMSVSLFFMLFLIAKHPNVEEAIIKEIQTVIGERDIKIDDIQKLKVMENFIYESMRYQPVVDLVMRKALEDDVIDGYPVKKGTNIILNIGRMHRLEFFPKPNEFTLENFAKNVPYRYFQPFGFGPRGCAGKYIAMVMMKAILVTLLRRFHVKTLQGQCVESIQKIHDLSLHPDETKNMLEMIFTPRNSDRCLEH
Nature of the data set: Percent inhibition of human placental Cytochrome P450 19A1 at 1:1 inhibitor: androstenedione (0.7 uM) ratio. The method in brief:
(§1)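 Human term placental microsomes (0.3-0.9 mg protein) incubated with test compound at stated inhibitor:substrate ratio, [4-14C]androstenedione, 0.7 μM androstenedione and NADPH-generating system (NADP, glucose 6-phosphate, glucose-6-phosphate dehydrogenase) in 0.1 M phosphate buffer pH 7.4, 30 min, 37 °C under oxygen. Stopped with [6,7-3H2]estradiol/estrone recovery markers and carriers; estrogens extracted, TLC-purified, quantified versus control.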

Data set [2] has as its target T1, Aromatase. Description: Percent inhibition of human placental Cytochrome P450 19A1 at 3:1 inhibitor: androstenedione (0.7 uM) ratio. The method in brief: as §1
The target of data set [3] is T1, Aromatase. Description: Percent inhibition of human placental Cytochrome P450 19A1 at 6:1 inhibitor: androstenedione (0.7 uM) ratio. The method in brief:
as §1

For `CC(=O)OC1=C2CCC3C4CCC(=O)C4(C)CCC3C2(C)CCC1=O` (stereo unspecified), the Inhibition on Aromatase [1] came out at 81%; at Aromatase [2], 90%. With `CC12CCC3C(C=CC4=C(O)C(=O)CCC43C)C1CCC2=O` (stereo unspecified), the Inhibition was found to be 8% on Aromatase [1] and 30% on Aromatase [2]. In the case of `CC12CCC3C(CCC4=C(OC(=O)CCC(=O)O)C(=O)CCC43C)C1CCC2=O` (stereo unspecified), the Inhibition on Aromatase [2] turned out to be 70%. In the case of `CC12CCC3C(CCC4=C(Cl)C(=O)CCC43C)C1CCC2=O` (stereo unspecified), the Inhibition is 9% on Aromatase [2] and 43% at Aromatase [3]. In the case of `CC12CCC3C(CC(=O)C4=CC(=O)CCC43C)C1CCC2=O` (stereo unspecified), the Inhibition at Aromatase [2] is 78%. On to `C[C@]12C=CC(=O)C=C1C=C[C@@H]1[C@@H]2CC[C@]2(C)C(=O)CC[C@@H]12`, for which the results for the Inhibition on Aromatase [1] and at Aromatase [2] were 69% and 83%, respectively. As for `CC12C=CC(=O)C(O)=C1CCC1C2CCC2(C)C(=O)CCC12` (stereo unspecified), the Inhibition on Aromatase [1] came out at 66%; at Aromatase [2], 84%.

For `COC1=C2CCC3C4CCC(=O)C4(C)CCC3C2(C)CCC1=O` (stereo unspecified), the results for the Inhibition at Aromatase [2] and on Aromatase [3] were 7% and 28%, respectively.

Consider `C[C@]12CCC(=O)C(O)=C1CC[C@@H]1[C@@H]2CC[C@]2(C)C(=O)CC[C@@H]12` [FORMESTANE], for which the Inhibition amounted to 89% on Aromatase [1] and 91% on Aromatase [2].

One may read the Inhibition as how much of the control response was suppressed.
